Measured values as given in ChEMBL document CHEMBL5584363, “Euphane and Tirucallane Triterpenes with Trypanocidal Activity from Euphorbia desmondii” (J Nat Prod, 2024).
Activity calls are given as the source filed them. The rule behind the calls is not given here.

Assays:
Trypanosoma cruzi [1] = experiment: Antitrypanosomal activity against Trypanosoma cruzi […] Y (ATCC 50832) expressing GFP infected in mouse RAW264.7 cells assessed as inhibition of parasite replication measured after 6 days by FACS analysis; assay type: functional, organism-based; conditions: time 6.0 day
Procedure, shortened: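 RAW264.7 cells seeded at 40,000 or 10,000 cells/mL and left to adhere 24 h. Infected with swim-out trypomastigotes at multiplicity 10. Next day free parasites washed off and compound added in RPMI with 2% FBS. After 6 days, released GFP parasites fixed in 4% paraformaldehyde 1 h and counted by FACS. Run in triplicate with DMSO and benznidazole controls.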

Trypanosoma cruzi [2] = experiment: Antitrypanosomal activity against Trypanosoma cruzi trypomastigotes Y (ATCC 50832) expressing GFP infected in CCL39 cells assessed as reduction in parasite replication measured after 1 hr by microscopy; assay type: functional, organism-based
Procedure, shortened: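 CCL39 fibroblasts seeded at 20,000 cells/mL and left to adhere 24 h. Infected with trypomastigotes at multiplicity 10. Next day free parasites washed off and compound added in RPMI with 2% hiFBS. On day 4 after infection, cells fixed in 4% paraformaldehyde for 1 h and imaged by brightfield and GFP fluorescence microscopy.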

[3] = Selectivity index, ratio of IC50 for mouse RAW264.7 cells to IC50 for antitrypanosomal activity against Trypanosoma cruzi […] Y (ATCC 50832) expressing GFP infected in mouse RAW264.7 cells assessed as inhibition of parasite replication; assay type: toxicity, cell-based; conditions: read-out: Ratio IC50
[4] = Effect on Trypanosoma cruzi epimastigotes Y (ATCC 50832) expressing GFP proliferation assessed as increase in cell proliferation at 0.3 uM incubated for 72 hrs by XTT assay relative to control; assay type: functional
Procedure, shortened: (§1)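 Y-strain epimastigotes kept in LIT medium with 10% heat-inactivated FBS at 28 °C; log-phase cells used. 1.5 × 10^5 parasites per well. Exposure at 10 μM (screen) or six concentrations from 10–0.3 μM for 72 h at 28 °C, with benznidazole control. XTT/PMS added for 2.5 h at 28 °C, then MeOH fixation and A490. Viability given as % of vehicle, or IC50. Triplicate, at least two independent experiments.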

Trypanosoma cruzi [5] = experiment: Antitrypanosomal activity against Trypanosoma cruzi epimastigotes Y (ATCC 50832) expressing GFP at 10 uM incubated for 72 hrs by XTT assay; assay type: functional, organism-based; procedure, shortened: as §1
Trypanosoma cruzi [6] = experiment: Antitrypanosomal activity against Trypanosoma cruzi epimastigotes Y (ATCC 50832) expressing GFP incubated for 72 hrs by XTT assay; assay type: functional, organism-based; procedure, shortened: as §1
[7] = Selectivity index, ratio of IC50 for mouse RAW264.7 cells to IC50 for antitrypanosomal activity against Trypanosoma cruzi epimastigotes Y (ATCC 50832) expressing GFP; assay type: toxicity; conditions: read-out: Ratio IC50
[8] = Cytotoxicity against mouse RAW264.7 cells assessed as reduction in cell viability; assay type: toxicity, cell-based

IC50 (Trypanosoma cruzi [6]) [µM]	SMILES	inhibition (Trypanosoma cruzi [1])	Activity (Trypanosoma cruzi [2])	selectivity ratio [3]	Activity [4] [%]	Activity (Trypanosoma cruzi [5])	selectivity ratio [7]	IC50 [8] [µM]
–	C[C@H](C/C=C/C(C)(C)OO)[C@@H]1CC[C@]2(C)C3=C(CC[C@@]12C)[C@@]1(C)CC[C@H](O)C(C)(C)[C@@H]1CC3=O	Dose-Dependent Effect	Active	> 10	–	–	–	–
–	C[C@@H](C/C=C/C(C)(C)OO)[C@@H]1CC[C@]2(C)C3=C(C(OO)C[C@@]12C)[C@@]1(C)CC[C@H](O)C(C)(C)[C@@H]1CC3=O (some centres not stated)	–	–	–	15	Active	–	–
3.7	CC(=O)CCC[C@H](C)[C@@H]1CC[C@]2(C)C3=C(C(=O)C[C@@]12C)[C@@]1(C)CC[C@H](O)C(C)(C)[C@@H]1CC3=O	–	–	–	15	Active	6.6	24.4
–	CC(C)=CCC[C@@H](C)[C@@H]1CC[C@]2(C)C3=C(C(=O)C[C@@]12C)[C@@]1(C)CC[C@H](O)C(C)(C)[C@@H]1C[C@H]3O	–	–	–	15	Active	–	–
